Data published in ChEMBL document CHEMBL4665839, “Pyrrolo[2',3':3,4]cyclohepta[1,2-d][1,2]oxazoles, a New Class of Antimitotic Agents Active against Multiple Malignant Cell Types” (J Med Chem, 2020).
Activity calls are given as the source filed them. The rule behind the calls is not given here.

Key:
HeLa [1] = assay: Induction of cell cycle arrest in human Hela cells assessed as cdc25c expression at 0.5 uM incubated for 24 hrs by Western blot analysis relative to control; format: functional
Summary of the method: (§1)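 HeLa cells treated at 0.1 or 0.5 μM for 24 or 48 h, washed in ice-cold PBS, lysed on ice 30 min, cleared at 15 000g, 4 °C. 10 μg protein per lane on SDS-PAGE, transferred to PVDF, blocked overnight in 5% BSA at 4 °C. Primary antibodies 2 h at room temperature, peroxidase secondaries 1 h, ECL detection. Membranes reprobed for GAPDH; densitometry reported as protein/GAPDH ratio.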

HeLa [2] = assay: Induction of apoptosis in human HeLa cells assessed as MCL1 protein expression at 0.1 uM incubated for 48 hrs by Western blot analysis relative to control; format: functional; summary of the method: as §1
HeLa [3] = assay: Induction of apoptosis in human Hela cells assessed as increase in necrotic cells at 0.5 uM incubated for 24 to 48 hrs by Annexin V-FITC/propidium iodide staining based flow cytometry; format: functional, cell-based; conditions: time hrs 24-48
Summary of the method: (§2)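 HeLa cells exposed 24 or 48 h, harvested, double-stained with annexin-V-FITC and PI, then read by flow cytometry. Gates: live (annexin-V–/PI–), early apoptotic (annexin-V+/PI–), late apoptotic (annexin-V+/PI+), necrotic (annexin-V–/PI+). Mean ± SEM of three independent experiments.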

HeLa [4] = assay: Induction of cell cycle arrest in human Hela cells assessed as accumulation at G2/M phase incubated for 24 hrs by PI staining based flow cytometric analysis; format: functional
HeLa [5] = assay: Induction of apoptosis in human HeLa cells assessed as cleaved PARP protein expression at 0.5 uM incubated for 24 hrs by Western blot analysis relative to control; format: functional; summary of the method: as §1
HeLa [6] = assay: Induction of cell cycle arrest in human Hela cells assessed as cyclin B expression at 0.1 uM incubated for 24 hrs by Western blot analysis relative to control; format: functional; summary of the method: as §1
HeLa [7] = assay: Induction of apoptosis in human HeLa cells assessed as XIAP protein expression at 0.1 uM incubated for 48 hrs by Western blot analysis relative to control; format: functional; summary of the method: as §1
HeLa [8] = assay: Induction of cell cycle arrest in human Hela cells assessed as cyclin B expression at 0.5 uM incubated for 48 hrs by Western blot analysis relative to control; format: functional; summary of the method: as §1
HeLa [9] = assay: Induction of apoptosis in human Hela cells assessed as increase in apoptotic cells at 0.5 uM incubated for 24 to 48 hrs by Annexin V-FITC/propidium iodide staining based flow cytometry; format: functional, cell-based; conditions: time hrs 24-48; summary of the method: as §2
[10] = Cytotoxicity against human PBL assessed as reduction in cell viability in presence of mitogenic stimulus phytohaemagglutinin incubated for 72 hrs by MTT assay; format: cell-based
Summary of the method: (§3)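 PBLs from healthy donor buffy coats isolated by density-gradient centrifugation, washed, held overnight at 1.0 × 10^6 cells/mL in RPMI-1640 with 10% FBS. Nonadherent cells reseeded at 5 × 10^5 cells/mL, either with 2.5 μg/mL PHA (proliferating) or without (resting). Graded compound concentrations for 72 h, viability by MTT. GI50 = concentration inhibiting growth 50%; mean ± SEM of three separate experiments.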

HeLa [11] = assay: Induction of apoptosis in human HeLa cells assessed as cleaved PARP protein expression at 0.1 uM incubated for 24 hrs by Western blot analysis relative to control; format: functional; summary of the method: as §1
HeLa [12] = assay: Induction of cell cycle arrest in human Hela cells assessed as phosphorylated cdc2 expression at 0.1 uM incubated for 48 hrs by Western blot analysis relative to control; format: functional; summary of the method: as §1
HeLa [13] = assay: Induction of cell cycle arrest in human Hela cells assessed as cdc25c expression at 0.1 uM incubated for 48 hrs by Western blot analysis relative to control; format: functional; summary of the method: as §1
HeLa [14] = assay: Induction of apoptosis in human HeLa cells assessed as MCL1 protein expression at 0.5 uM incubated for 24 hrs by Western blot analysis relative to control; format: functional; summary of the method: as §1
HeLa [15] = assay: Induction of cell cycle arrest in human Hela cells assessed as cyclin B expression at 0.1 uM incubated for 48 hrs by Western blot analysis relative to control; format: functional; summary of the method: as §1
HeLa [16] = assay: Induction of apoptosis in human HeLa cells assessed as MCL1 protein expression at 0.5 uM incubated for 48 hrs by Western blot analysis relative to control; format: functional; summary of the method: as §1
HeLa [17] = assay: Induction of apoptosis in human HeLa cells assessed as cleaved PARP protein expression at 0.5 uM incubated for 48 hrs by Western blot analysis relative to control; format: functional; summary of the method: as §1
HeLa [18] = assay: Induction of apoptosis in human HeLa cells assessed as cleaved PARP protein expression at 0.1 uM incubated for 48 hrs by Western blot analysis relative to control; format: functional; summary of the method: as §1
HeLa [19] = assay: Induction of cell cycle arrest in human Hela cells assessed as cyclin B expression at 0.5 uM incubated for 24 hrs by Western blot analysis relative to control; format: functional; summary of the method: as §1
[20] = Cytotoxicity against human PBL assessed as reduction in cell viability incubated for 72 hrs by MTT assay; format: cell-based; conditions: peripheral blood lymphocytes (PBL); summary of the method: as §3
HeLa [21] = assay: Induction of cell cycle arrest in human Hela cells assessed as phosphorylated cdc2 expression at 0.1 uM incubated for 24 hrs by Western blot analysis relative to control; format: functional; summary of the method: as §1
HeLa [22] = assay: Induction of cell cycle arrest in human Hela cells assessed as phosphorylated cdc2 expression at 0.5 uM incubated for 24 hrs by Western blot analysis relative to control; format: functional; summary of the method: as §1
HeLa [23] = assay: Induction of apoptosis in human HeLa cells assessed as MCL1 protein expression at 0.1 uM incubated for 24 hrs by Western blot analysis relative to control; format: functional; summary of the method: as §1
HeLa [24] = assay: Induction of apoptosis in human HeLa cells assessed as XIAP protein expression at 0.5 uM incubated for 24 hrs by Western blot analysis relative to control; format: functional; summary of the method: as §1
HeLa [25] = assay: Induction of cell cycle arrest in human Hela cells assessed as cdc25c expression at 0.1 uM incubated for 24 hrs by Western blot analysis relative to control; format: functional; summary of the method: as §1
HeLa [26] = assay: Induction of cell cycle arrest in human Hela cells assessed as phosphorylated cdc2 expression at 0.5 uM incubated for 48 hrs by Western blot analysis relative to control; format: functional; summary of the method: as §1
HeLa [27] = assay: Induction of apoptosis in human HeLa cells assessed as XIAP protein expression at 0.1 uM incubated for 24 hrs by Western blot analysis relative to control; format: functional; summary of the method: as §1
HeLa [28] = assay: Induction of cell cycle arrest in human Hela cells assessed as accumulation at G2/M phase at 0.125 uM incubated for 24 hrs by PI staining based flow cytometric analysis; format: functional
Summary of the method: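 5 × 10^5 HeLa cells treated 24 h over a range of concentrations, fixed in ice-cold 70% ethanol, treated with lysis buffer containing RNase A and 0.1% Triton X-100, PI-stained. DNA content read by flow cytometry; phase distribution is mean ± SEM of three experiments.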

HeLa [29] = assay: Induction of reactive oxygen species generation in human HeLa cells at 0.5 uM treated for 48 hrs by H2DCFDA staining based flow cytometry; format: functional, cell-based
Summary of the method: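 After treatment, HeLa cells pelleted and resuspended in PBS containing 0.1 μM H2DCFDA, incubated 30 min at 37 °C, then washed back into PBS. DCF fluorescence measured by flow cytometry (excitation 488 nm, emission 530 nm). Mean ± SEM of three independent experiments.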

HeLa [30] = assay: Induction of cell cycle arrest in human Hela cells assessed as accumulation at G2/M phase at 0.25 uM incubated for 24 hrs by PI staining based flow cytometric analysis; format: functional
Summary of the method: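 HeLa cells (5 × 10^5) exposed to compound at several concentrations for 24 h, then collected, fixed in ice-cold 70% ethanol, treated with lysis buffer containing RNase A and 0.1% Triton X-100, stained with propidium iodide. DNA content measured by flow cytometry; percentage of cells in each cycle phase derived from DNA histograms. Mean ± SEM of three experiments.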

HeLa [31] = assay: Induction of cell cycle arrest in human Hela cells assessed as reduction of cells at S phase 1 uM incubated for 24 hrs by PI staining based flow cytometric analysis; format: functional
HeLa [32] = assay: Induction of cell cycle arrest in human Hela cells assessed as accumulation at M phase at 1 uM incubated for 24 hrs by PI staining based flow cytometric analysis; format: functional

For CCOC(=O)c1cc2c(n1Cc1cc(OC)cc(OC)c1)-c1oncc1CCC2, the “fold change (FC)” value (HeLa [1]) was 0.05, the “fold change (FC)” value (HeLa [2]) was 0.37 and the Activity (HeLa [3]) was “Active”. The Activity (HeLa [4]) was “Dose-dependent effect”, the “fold change (FC)” value (HeLa [5]) was 42.13 and the “fold change (FC)” value (HeLa [6]) was 18.74. For the same compound, the “fold change (FC)” value (HeLa [7]) was 0.12, the “fold change (FC)” value (HeLa [8]) was 2.05 and the Activity (HeLa [9]) was “Active”. The GI50 at 72 h [10] was > 100 µM, the “fold change (FC)” value (HeLa [11]) was 17.65 and the “fold change (FC)” value (HeLa [12]) was 0.17. For the same compound, the “fold change (FC)” value (HeLa [13]) was 0.23, the “fold change (FC)” value (HeLa [14]) was 0.11 and the “fold change (FC)” value (HeLa [15]) was 2.39. The “fold change (FC)” value (HeLa [16]) was 0.38, the “fold change (FC)” value (HeLa [17]) was 42.83 and the “fold change (FC)” value (HeLa [18]) was 13.8. For the same compound, the “fold change (FC)” value (HeLa [19]) was 64.07, the GI50 at 72 h [20] was > 100 µM and the “fold change (FC)” value (HeLa [21]) was 0.51. The “fold change (FC)” value (HeLa [22]) was 0.31, the “fold change (FC)” value (HeLa [23]) was 0.37 and the “fold change (FC)” value (HeLa [24]) was 0.54. For the same compound, the “fold change (FC)” value (HeLa [25]) was 0.23, the “fold change (FC)” value (HeLa [26]) was 0.31 and the “fold change (FC)” value (HeLa [27]) was 0.91. For the same compound, the Activity (HeLa [28]) was “Active” and the Activity (HeLa [29]) was “Active”.
In the case of CCOC(=O)c1c(Cl)c2c(n1Cc1cc(OC)cc(OC)c1)-c1oncc1CCC2, the GI50 at 72 h [10] is reported as > 100 µM, the GI50 at 72 h [20] is reported as > 100 µM and the Activity (HeLa [30]) is reported as “Active”.
With CCOC(=O)c1cc2c(n1Cc1cccc(OC)c1)-c1oncc1CCC2 the GI50 at 72 h [10] was > 100 µM, the Activity (HeLa [31]) was “Active” and the GI50 at 72 h [20] was > 100 µM. For the same compound, the Activity (HeLa [32]) was “Active”.
